Only some compounds are listed: those with a hit (about 1.8% of all), similar ones and a draw of the others.
Tn6 DDE FP: DD(E)-Tn6 binding inhibition, primary FP screen; inhibition, % at 8.3 µM; Fibrin DD(E) TRITC-Tn6 fluorescence polarization displacement; P02675; 370,000 compounds, 0.21% hits;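 active means inhibition above a per-campaign cutoff: mean of compounds within control limits plus 3 SD, cut at about 15% in these data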
SIAE primary: inhibitors of human sialic acid acetylesterase SIAE | inhibition, % at 9.66 µM | Q9HAT2 | SIAE FP-Rh probe binding, fluorescence polarization | 370,000 compounds, 0.69% hits | AID 1053197;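 active means inhibition above a cutoff: mean of compounds within the control limits plus 3 SD of those, cut at about 17% in these data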
TCR CD3 inh: blocks the human TCR-CD3 interaction; TAMRA-labeled TCR probe fluorescence, biochemical; inhibition, % at 9.4 µM; 360,000 compounds, 0.37% hits;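 further: recombinant mutant TCR 2C K166C tagged with TAMRA read by polarization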
mABHD4 FP: inhibitors of mouse ABHD4 | 370,000 compounds, 0.54% hits | Q8VD66 | purified mABHD4, FP-Rh probe fluorescence polarization | AID 720543 | inhibition, % at 8.92 µM;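 active means inhibition exceeding the mean over every tested compound plus 3 SD, cut at about 30% in these data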
Target sequence (Q8VD66 whole entry, looked up): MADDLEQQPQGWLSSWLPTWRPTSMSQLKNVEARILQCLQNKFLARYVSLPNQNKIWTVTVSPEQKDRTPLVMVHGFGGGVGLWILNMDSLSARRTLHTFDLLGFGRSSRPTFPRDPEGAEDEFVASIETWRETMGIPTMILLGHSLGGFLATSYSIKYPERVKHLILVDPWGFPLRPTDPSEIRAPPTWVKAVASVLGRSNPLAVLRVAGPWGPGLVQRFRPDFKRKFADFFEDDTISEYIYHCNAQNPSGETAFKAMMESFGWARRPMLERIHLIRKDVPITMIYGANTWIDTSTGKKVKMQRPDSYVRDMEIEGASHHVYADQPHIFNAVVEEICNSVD
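Test system: mABHD4 protein | Buffer or medium: HEPES pH 7.0 buffer, 150 mM NaCl, 0.01% Pluronic F-127 | Probe or stimulus: FP-Rh fluorescent activity-based probe, added after compound pre-incubation | Timing: Pre-incubation 45 min, probe exposure 60 min, at 25 °C | Technique: Fluorescence polarization, excitation 525 nm, emission 598 nm, BODIPY TMR filters | Repeats: Single well per compound (singlicate)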
Tn7 DDE FP: disrupts Tn7 cyclic peptide binding to fibrin D-Dimer-E complex; P02675; inhibition, % at 8.3 µM; 370,000 compounds, 0.13% hits; FP displacement of FITC-Tn7 peptide from fibrin DD(E); 0% = median of compound wells per plate;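 active means inhibition above the mean of compounds falling within the control limits plus 3 SD of them, cut at about 14% in these data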
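Measure: % inhibition scaled between sample-field median and high-control FP; Test system: human fibrin DD(E); Quantity: 2 µM final DD(E) protein; Doses: one dose, 8.3 µM nominal; Schedule: compound with protein 10 min, then 3 h after probe, room temperature; Detection: fluorescence polarization; Medium: Tris buffer with calcium and detergent, pH 7.8.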
HTRA1 inh: blocks human HTRA1 serine peptidase | 340,000 compounds, 0.5% hits | inhibition, % at 5.96 µM | recombinant HTRA1, FP-rhodamine activity-based probe, fluorescence polarization | AID 504803 | Q92743; in the data active means inhibition above about 36%
HTRA1 inh conf: HTRA1 (human) inhibition, confirmation; shares compounds with HTRA1 inh; recombinant HTRA1, FP-rhodamine activity-based probe, fluorescence polarization; inhibition, % at 5.96 µM; 1,600 compounds, 66% hits;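 active means mean inhibition over three repeats above a set limit taken from the earlier primary screen, cut at about 37% in these data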;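 further: inhibitors block probe binding so polarization drops and inhibition rises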
BSA TAMRA ctr: BSA probe counter-screen for TCR-CD3 inhibitors | shares compounds with TCR CD3 inh | TAMRA-labeled BSA probe fluorescence counterscreen | inhibition, % at 9.4 µM | 1,200 compounds, 10% hits | AID 652035; in the data active means inhibition above about 23%
TCR-CD3 inh conf: TCR-CD3 interaction inhibition, confirmation; inhibition, % at 9.4 µM; TAMRA-labeled TCR probe fluorescence binding assay; shares compounds with TCR CD3 inh; 1,200 compounds, 48% hits
DDE Tn7 confirm: DD(E)-Tn7 binding inhibition, FP confirmation; 460 compounds, 5% hits; inhibition, % at 8.3 µM; shares compounds with Tn7 DDE FP; FP displacement of TRITC-Tn7 peptide from DD(E); 0% set at plate's compound-well median;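 active means inhibition above the campaign cutoff, the mean of compounds within control limits plus 3 SD, cut at about 14% in these data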;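 further: displacers lower polarization since freed probe rises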
Tn7 DDE ctr: counter-screen hit for Tn7 peptide-fibrin DD(E) binding disruption. shares compounds with Tn7 DDE FP. TRITC-Tn7 probe displacement, fluorescence polarization. inhibition, % at 8.3 µM. 460 compounds, 3% hits. AID 720633;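 active means inhibition above the cutoff, the mean of compounds lying between the control bounds plus 3 SD of those compounds, cut at about 17% in these data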
DDE Tn6 FP ctr: counter-screen hit for Tn6 peptide-fibrin DD(E) binding disruption; AID 720621; inhibition, % at 8.3 µM; shares compounds with Tn6 DDE FP; 680 compounds, 2% hits; TRITC-Tn6 fluorescence polarization displacement; 0% = median of compound wells, not DMSO;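 active means inhibition above the mean of test compounds lying between the control limits plus 3 SD of those, cut at about 14% in these data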
DDE Tn6 confirm: confirmation of inhibitors of Tn6 binding to human fibrin DD(E) | shares compounds with Tn6 DDE FP | FP displacement of TRITC-Tn6 peptide from DD(E); 0% = per-plate median of test wells | inhibition, % at 8.3 µM | 680 compounds, 10% hits | AID 720631;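 active means inhibition above the mean of compounds lying within the control limits plus 3 SD, cut at about 16% in these data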
ABHD4 confirm: confirmation of mouse ABHD4 inhibitors; shares compounds with mABHD4 FP; purified mABHD4, FP-Rh probe fluorescence polarization; inhibition, % at 8.92 µM; 1,800 compounds, 55% hits;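 active means mean inhibition across replicates above the hit cutoff set in the primary screen, cut at about 30% in these data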
SIAE confirm: human SIAE inhibition, confirmation. AID 1117263. inhibition, % at 9.66 µM. shares compounds with SIAE primary. 2,300 compounds, 13% hits. SIAE FP-Rh activity-based probe, fluorescence polarization;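 active means mean inhibition of the replicates above the hit cutoff set in the primary screen, cut at about 17% in these data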;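 further: inhibitors lower polarization as more probe stays unbound to SIAE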
Large screens that a line does not name were inactive (follow-up assays come after a bar, where shown). Unless noted, no stated cut-off is given here; in the data, active means inhibition above about 19%; inactive means the rest.

O=C(Nc1ccc(O)cc1)C1CC=CCC1 (stereo not drawn)	SIAE primary 23, HTRA1 inh 48 | HTRA1 inh conf 42 | SIAE confirm inactive
Nc1cccc2c(=O)c3ccccc3[nH]c12	SIAE primary 30, mABHD4 FP 60, HTRA1 inh 55 | HTRA1 inh conf inactive | ABHD4 confirm 41 | SIAE confirm inactive
CCCCCCn1c(=O)[nH]c2nc3cc(N)c(C)cc3nc2c1=O	SIAE primary 18, mABHD4 FP 49, Tn7 DDE FP 30, HTRA1 inh 64 | HTRA1 inh conf inactive | DDE Tn7 confirm inactive | Tn7 DDE ctr inactive | ABHD4 confirm 39 | SIAE confirm inactive
O=C1C(=Cc2ccco2)CCC1=Cc1ccco1	TCR CD3 inh 45, mABHD4 FP 31 | BSA TAMRA ctr inactive | TCR-CD3 inh conf inactive | ABHD4 confirm inactive
C=C[C@@H]1c2ccccc2N(S(=O)(=O)c2ccc(C)cc2)[C@H](c2ccccc2)C1(C#N)C#N	none
CCOC(=O)c1nc(Nc2ccc(Nc3ccccc3)cc2)c2ccccc2n1	SIAE primary 22, HTRA1 inh 46 | HTRA1 inh conf 60 | SIAE confirm inactive
CC1=NNC(=O)C1C(c1ccc(Cl)cc1)C(C#N)C#N (stereo not drawn)	none (no result: HTRA1 inh)
CCOC(=O)C1=Nc2ccccc2C1=[N+]=[N-]	none
CN(C)S(=O)(=O)c1cccc(NC(=O)COC(=O)c2ccc3ccccc3n2)c1	none
CCNc1ccc(Br)cc(C(=O)/C=C/c2ccccc2Cl)c1=O	SIAE primary 22, mABHD4 FP 37, HTRA1 inh 64 | HTRA1 inh conf inactive | ABHD4 confirm 43 | SIAE confirm inactive
COC(=O)c1ccccc1-c1ccc(/C=N/NC(=O)c2cc3ccccc3o2)o1	none
O=S(=O)(c1ccc(F)cc1)N1CN(Cc2ccco2)c2nc3ccccc3nc21	Tn6 DDE FP 36, SIAE primary 34, TCR CD3 inh 46, mABHD4 FP 45, HTRA1 inh 46 | HTRA1 inh conf inactive | BSA TAMRA ctr inactive | TCR-CD3 inh conf inactive | DDE Tn6 FP ctr inactive | DDE Tn6 confirm inactive | ABHD4 confirm inactive | SIAE confirm inactive
Cc1cc(C)c(Nc2cc(S(=O)(=O)O)c(N)c3c2C(=O)c2ccccc2C3=O)c(C)c1	SIAE primary 35, mABHD4 FP 77, HTRA1 inh 66 | HTRA1 inh conf 67 | ABHD4 confirm 110 | SIAE confirm 29
Cc1cc(O)ccc1N=Cc1c(C(F)(F)F)[nH][nH]c1=O	Tn6 DDE FP 77, SIAE primary 73, TCR CD3 inh 84, mABHD4 FP 109, HTRA1 inh 104 | HTRA1 inh conf inactive | BSA TAMRA ctr 30 | TCR-CD3 inh conf inactive | DDE Tn6 FP ctr inactive | DDE Tn6 confirm inactive | ABHD4 confirm inactive | SIAE confirm inactive
CC(=O)C1C(=O)c2c(cccc2[N+](=O)[O-])C1=Nc1ccccc1C (stereo not drawn)	none (no result: HTRA1 inh)
CCc1ccc(S(=O)(=O)/N=C2\C=C(NS(=O)(=O)c3ccccc3)C(=O)c3ccccc32)cc1	none
Cc1ccc(S(=O)(=O)NCc2ccc3c(c2)cc(C)n3C)cc1	Tn6 DDE FP 71, SIAE primary 28, TCR CD3 inh 42, mABHD4 FP 60, HTRA1 inh 40 | HTRA1 inh conf inactive | BSA TAMRA ctr inactive | TCR-CD3 inh conf inactive | DDE Tn6 FP ctr inactive | DDE Tn6 confirm inactive | ABHD4 confirm inactive | SIAE confirm inactive
COC(=O)c1ccccc1-c1c2ccc(=N)cc-2oc2cc(N)ccc12	Tn6 DDE FP active, SIAE primary active, TCR CD3 inh active, mABHD4 FP active, HTRA1 inh 136 | HTRA1 inh conf 142 | BSA TAMRA ctr active | TCR-CD3 inh conf active | DDE Tn6 FP ctr 53 | DDE Tn6 confirm 93 | ABHD4 confirm 183 | SIAE confirm active
COc1ccc(COc2cc(-c3cccc(OC)c3)nc3ccc(NC(=O)c4ccc(OC)cc4)cc23)cc1	none
CC(C)(C)c1nc2sc3c(c2c(=O)o1)CCCC3	none
Nc1ccn([C@@H]2O[C@H](C(=O)N3CCN(CCO)CC3)[C@@H](O)[C@H]2O)c(=O)n1	none (no result: HTRA1 inh)
COC(=O)[C@]12CCCCC=C1N(Cc1ccc(OC)cc1)C(=O)[C@@H]2CC(=O)NCc1ccc(OC)c(OC)c1	none (no result: TCR CD3 inh, HTRA1 inh)
CCN1/C(=C/C=C/c2oc3ccc(-c4ccccc4)cc3[n+]2CC)Oc2ccc(-c3ccccc3)cc21	Tn6 DDE FP active, SIAE primary 68, TCR CD3 inh 105, mABHD4 FP 72, HTRA1 inh 114 | HTRA1 inh conf 108 | BSA TAMRA ctr 152 | TCR-CD3 inh conf 58 | DDE Tn6 FP ctr 53 | DDE Tn6 confirm 93 | ABHD4 confirm 89 | SIAE confirm inactive
N#CC(C#N)=C1C=C2C=C(N3CCCCCC3)CCC2CC1 (stereo not drawn)	Tn6 DDE FP 18, SIAE primary 28, TCR CD3 inh 29, HTRA1 inh 52 | HTRA1 inh conf inactive | BSA TAMRA ctr inactive | TCR-CD3 inh conf inactive | DDE Tn6 FP ctr 53 | DDE Tn6 confirm inactive | SIAE confirm 22
COc1ccc(OC)c2[nH]c(C(=O)N/N=C/c3ccccc3O)cc12	SIAE primary 35, HTRA1 inh 54 | HTRA1 inh conf inactive | SIAE confirm inactive
Cc1ccc(N2CCN(c3ccc(NC(=O)CCC(=O)O)cc3)CC2)cc1	none
O=[N+]([O-])c1cc2oc3c(c2c(C=NCc2ccccc2)c1O)CCCC3	SIAE primary 28, mABHD4 FP 31, HTRA1 inh 43 | HTRA1 inh conf 54 | ABHD4 confirm 31 | SIAE confirm inactive
CC(=O)Nc1csc2ccccc12	none
O=C(NNC(=O)c1ccccc1OCc1ccccc1)c1ccccc1F	none
COc1cc(-c2nc(-c3ccccc3)c(-c3ccc(F)cc3)[nH]2)cc2c1OCO2	none

Screening results: PubChem BioAssay, The Scripps Research Institute Molecular Screening Center
